Results from ChEMBL document CHEMBL1148350, “Synthesis, biological activity, and three-dimensional quantitative structure-activity relationship model for a series of benzo[c]quinolizin-3-ones, nonsteroidal inhibitors of human steroid 5alpha-reductase 1” (J Med Chem, 2004).

Key:
[1] = target: T1, 3-oxo-5-alpha-steroid 4-dehydrogenase 1 (Homo sapiens, UniProt P18405); test: Log of inhibitory concentration against human recombinant steroid 5-alpha-reductase type I in stably transfected chinese hamster ovary (CHO) 1827 cells using [3H]testosterone.
T1 sequence (P18405 whole entry): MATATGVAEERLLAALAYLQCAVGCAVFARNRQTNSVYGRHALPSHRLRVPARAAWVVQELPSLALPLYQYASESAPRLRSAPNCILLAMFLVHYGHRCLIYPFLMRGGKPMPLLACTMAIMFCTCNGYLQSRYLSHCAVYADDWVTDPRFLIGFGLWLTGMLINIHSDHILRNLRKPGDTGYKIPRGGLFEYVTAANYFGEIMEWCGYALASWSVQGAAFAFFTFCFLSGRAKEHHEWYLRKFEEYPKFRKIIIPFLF
How it was run: (§1)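 Intact stably transfected CHO 1827 cells expressing human recombinant 5αR-1 were incubated 30 min with [3H]-testosterone at its Km (2 μM) plus inhibitor over 10^-9–10^-5 M. IC50 was obtained by four-parameter logistic fit. Finasteride served as reference inhibitor across repeated assays.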

[2] = Partition coefficient (logP); format: physicochemical; conditions: octanol/water
[3] = target: T1, 3-oxo-5-alpha-steroid 4-dehydrogenase 1; test: Inhibitory concentration against human recombinant steroid 5-alpha-reductase type I in stably transfected chinese hamster ovary (CHO) 1827 cells using [3H]testosterone.; how it was run: as §1
[4] = target: T2, 3-oxo-5-alpha-steroid 4-dehydrogenase 2 (Homo sapiens, UniProt P31213); test: Inhibitory concentration against human recombinant steroid 5-alpha-reductase type 2 in stably transfected chinese hamster ovary 1827 cells using [3H]testosterone
T2 sequence (P31213 whole entry): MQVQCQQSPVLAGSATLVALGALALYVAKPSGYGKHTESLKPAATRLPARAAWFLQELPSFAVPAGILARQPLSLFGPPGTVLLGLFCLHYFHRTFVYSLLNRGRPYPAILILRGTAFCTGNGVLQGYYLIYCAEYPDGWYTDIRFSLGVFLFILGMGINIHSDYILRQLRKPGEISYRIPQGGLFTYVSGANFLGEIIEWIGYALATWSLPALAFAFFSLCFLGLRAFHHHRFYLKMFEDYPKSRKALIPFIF
How it was run: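 Intact stably transfected CHO 1827 cells incubated 30 min with [3H]testosterone at its Km concentration plus inhibitor over 10^-9–10^-5 M. IC50 fitted by four-parameter logistic equation. Finasteride run as reference inhibitor to check interassay reproducibility.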

| IC50 [1] | logP [2] | IC50 [3] | IC50 [4] | Structure (SMILES) |
| --- | --- | --- | --- | --- |
| 0.0794 µM | 4.62 | 0.079 µM | – | CC1=C2CCc3cc(-c4cccs4)ccc3N2CCC1=O |
| 0.0214 µM | 3.57 | 0.0216 µM | – | C=Cc1ccc2c(c1)CCC1=C(C)C(=O)CCN12 |
| 0.0933 µM | 5.35 | 0.0929 µM | – | CC1=C2CCc3cc(OCc4ccc(Cl)cc4)ccc3N2CCC1=O |
| 0.0977 µM | 4.96 | 0.0968 µM | – | CC1=C2CCc3cc(C(=O)OCc4ccccc4)ccc3N2CCC1=O |
| – | 2.83 | – | – | Cc1ccc2c(c1)CCC1=CC(=O)CCN12 |
| 0.17 µM | 3.35 | 0.17 µM | – | CC1=C2CCc3cc(-c4cccnc4)ccc3N2CCC1=O |
| 0.955 µM | 4.86 | 0.965 µM | – | COC(=O)c1cccc(OC(=O)c2ccc3c(c2)CCC2=C(C)C(=O)CCN23)c1 |
| 0.0832 µM | 5.52 | 0.0837 µM | – | CC1=C2CCc3cc(OCc4ccc(C(F)(F)F)cc4)ccc3N2CCC1=O |
| 0.0141 µM | 3.88 | 0.014 µM | – | CCc1ccc2c(c1)CCC1=C(C)C(=O)CCN12 |
| 1.05 µM | 4.05 | 1.05 µM | – | CC1=C2CCc3cc(C(=O)Oc4ccc(C)cc4)ccc3N2CCC1=O |
| 0.0141 µM | 5.54 | 0.0142 µM | – | CC1=C2CCc3cc(/C=C\c4ccccc4)ccc3N2CCC1=O |
| – | – | – | 0.021 µM | CC(C)(C)NC(=O)[C@H]1CC[C@H]2[C@@H]3CC[C@H]4NC(=O)C=C[C@]4(C)[C@H]3CC[C@]12C [FINASTERIDE] |
| 1 µM | 4.37 | 1 µM | – | CC1=C2CCc3cc(C(=O)OC(C)(C)C)ccc3N2CCC1=O |
| 0.112 µM | 4.64 | 0.111 µM | – | CC1=C2CCc3cc(OCc4ccccc4)ccc3N2CCC1=O |
| 0.219 µM | 3.66 | 0.221 µM | – | CCOC(=O)c1ccc2c(c1)CCC1=C(C)C(=O)CCN12 |
| – | 2.85 | – | – | CC1=C2CCc3ccccc3N2CCC1=O |
| 0.12 µM | 4.86 | 0.121 µM | – | COC(=O)c1ccc(OC(=O)c2ccc3c(c2)CCC2=C(C)C(=O)CCN23)cc1 |
| – | 2.33 | – | – | O=C1C=C2CCc3ccccc3N2CC1 |

| IC50 [1] | logP [2] | IC50 [3] | IC50 [4] | Structure (SMILES) |
| --- | --- | --- | --- | --- |
| 0.562 µM | 6.47 | 0.56 µM | – | CC1=C2CCc3cc(C(=O)Oc4ccc(C(C)(C)C)cc4)ccc3N2CCC1=O |
| 0.00813 µM | 3.88 | 0.0081 µM | – | CC1=C2CCc3cc(Br)ccc3N2CCC1=O |
| 0.0933 µM | 5.35 | 0.093 µM | – | CC1=C2CCc3cc(OCc4cccc(Cl)c4)ccc3N2CCC1=O |
| 0.724 µM | 3.97 | 0.731 µM | – | CC1=C2CCc3cc(C(=O)OC(C)C)ccc3N2CCC1=O |
| 0.117 µM | 3.13 | 0.117 µM | – | COC(=O)c1ccc2c(c1)CCC1=C(C)C(=O)CCN12 |
| – | 3.35 | – | – | CC1=C2CCc3cc(C)ccc3N2CCC1=O |
| 0.933 µM | 4.64 | 0.942 µM | – | CC1=C2CCc3cc(C(=O)Oc4ccccc4)ccc3N2CCC1=O |
| 0.38 µM | 5.54 | 0.38 µM | – | CC1=C2CCc3cc(/C=C/c4ccccc4)ccc3N2CCC1=O |
| 0.129 µM | 4.74 | 0.128 µM | – | CC1=C2CCc3cc(-c4ccccc4)ccc3N2CCC1=O |
| – | 3.22 | – | – | O=C1C=C2CCc3cc(Cl)ccc3N2CC1 |
| 0.148 µM | 6.41 | 0.149 µM | – | CC1=C2CCc3cc(OCc4ccc(C(F)(F)F)cc4C(F)(F)F)ccc3N2CCC1=O |
| 0.132 µM | 4.12 | 0.133 µM | – | CC1=C2CCc3cc(-c4ccco4)ccc3N2CCC1=O |
| 0.00871 µM | 5.49 | 0.00875 µM | – | CC1=C2CCc3cc(C#Cc4ccccc4)ccc3N2CCC1=O |
| 0.182 µM | 2.87 | 0.178 µM | – | COc1ccc2c(c1)CCC1=C(C)C(=O)CCN12 |
| 0.389 µM | 6.41 | 0.393 µM | – | CC1=C2CCc3cc(OCc4cc(C(F)(F)F)ccc4C(F)(F)F)ccc3N2CCC1=O |
| 0.195 µM | 5.35 | 0.194 µM | – | CC1=C2CCc3cc(OCc4ccccc4Cl)ccc3N2CCC1=O |
| 0.00562 µM | 3.73 | 0.0058 µM | – | CC1=C2CCc3cc(Cl)ccc3N2CCC1=O |
